Reference: ChEMBL document CHEMBL4513216, “Probing the Open Global Health Chemical Diversity Library for Multistage-Active Starting Points for Next-Generation Antimalarials” (ACS Infect Dis, 2020)

Assay: Toxicity liver stage against HepG2, at 10uM
Format: cell-based
Set-up: test concentration 10 uM, cell line HepG2-A16-CD81EGFP
Conditions: human, HepG2-A16-CD81EGFP cells; read-out: INHIBITION
How it was run: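 Uninfected HepG2-A16-CD81EGFP cells, 3 × 10^3 per well, 1536-well, plated on prespotted compound at 10 μM final, parasite-free screening media added to match infected plates; puromycin 10 μM positive, DMSO 0.5% negative; run in parallel with 48 h PbLuc assay at 37 °C, 5% CO2; viability by CellTiter-Glo luminescence, normalized to controls.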

SMILES	cytotoxicity at 10 µM [%]
Cc1cc2c(N)nc(=O)n(CC(=O)Nc3cccc(Cl)c3)c2s1	-3.14
O=C(Nc1nccs1)c1csc(NC2CCCC2)n1	42
CC1=Nc2c(c(=O)[nH]n2C(C)C)C(c2ccc3ncccc3c2)S1 (stereo unspecified)	4.66
CNC(=O)CS(=O)(=O)C1CCN(S(=O)(=O)c2cccc(Cl)c2C)CC1	4.73
CN(C)C(=O)N1CCN(C(=O)c2cccc(Cl)c2)CC2(CNC(=O)C2)C1 (stereo unspecified)	7.61
O=C1NC(c2ccccc2)=N[C@@]12CC[C@@H]1CN(S(=O)(=O)C3CC3)C[C@@H]12	9.91
O=C(Nc1cccc(Cl)c1)c1nn(C2CCS(=O)(=O)C2)c2c1CCCC2 (stereo unspecified)	-12.9
CN(C)c1nc2n(c(=O)n1)CCN2C(=O)Nc1cccc(Cl)c1	8.19
Cc1cccc(NC(C)C(=O)Nc2nccs2)c1 (stereo unspecified)	-0.524
CCn1nc(C)c(C(=O)NCc2csc(C3CC3)n2)c1C	20.5
Cn1nccc1CN1CCOC(c2cccc(Nc3ccccn3)n2)C1 (stereo unspecified)	23.9
Cc1cc(-c2cnc(N3CCC(C(N)=O)CC3)nc2C(C)C)on1	72.2
Nc1nccnc1CC1CCCN(Cc2ccnc3ccccc23)C1 (stereo unspecified)	24.7
Cc1csc(C(=O)N2CCC(O)(CN3CCc4ccccc4C3)C2)c1 (stereo unspecified)	-1.22
COc1cccc(-c2noc(C3CCN(Cc4ccncc4)C3)n2)c1 (stereo unspecified)	25.9
CN1CCCC1c1cccc(Cc2ccccc2F)n1 (stereo unspecified)	7.31
O=C(CCC1CCCC1)NCc1nnc2ccccn12	2.52
FC(F)Oc1ccc(CNCc2cc(Br)c3c(c2)OCO3)cc1	35.1
CN1CCCN(c2ccc(F)cc2CNC(=O)c2ccsc2)CC1	-12.3
Cc1ncc(CN2CCC(c3ccnn3C)CC2)n1-c1ccccc1	19.1
CC(C)(C)CC1CCCN1Cc1nc(-c2ccco2)no1 (stereo unspecified)	4.11
COC(=O)C(CNC(=O)Nc1nncs1)Cc1cccc(C)c1 (stereo unspecified)	6.53
CCCOc1ccccc1C(N)CC(C)C (stereo unspecified)	-0.595

SMILES	cytotoxicity at 10 µM [%]
NC(=O)CCC1CCCN(c2ccnc3cc(F)ccc23)C1 (stereo unspecified)	14.6
Cc1cc(C2CCCN(Cc3nc(Cc4ccccc4)no3)C2)n[nH]1 (stereo unspecified)	3.82
COc1cccc(NC(=O)N2CCC(O)(C(F)(F)F)C2)c1 (stereo unspecified)	3.2
CC(CCc1ccccc1F)C(=O)NS(=O)(=O)N(C)C(C)C (stereo unspecified)	10.6
COCCCC(=O)Nc1cc(Cl)c(Cl)cn1	87
CCc1nsc(N2CCN(CC(=O)NCc3cccnc3)CC2)n1	-4.52
COc1cccc(C(=O)NCc2ccccc2S(=O)(=O)N(C)CCO)c1	-4.73
CCc1ccc(C2COCCN2C(=O)Nc2ccc(C(N)=O)c(Cl)c2)o1 (stereo unspecified)	2.42
COc1ccc(CNC(=O)C2=NN(c3ccc(C)cc3)C(=O)CN2)cc1	17.5
Cc1cc(C)n(CC2CCCCN2CC(=O)Nc2nccs2)n1 (stereo unspecified)	10.1
CCn1ccnc1CN1CCN(c2nc(C)cc(OC)n2)CC1	-5.48
Cc1nc(C(C)(C)NC(=O)Nc2ccc(C#N)cc2)no1	13
COCCN(Cc1ccc(F)cc1Cl)C(=O)c1cnn(C)c1C	12.8
Cc1cnn(CC2CCCN2Cc2coc(-c3cccc(F)c3)n2)c1 (stereo unspecified)	1.2
CC(C)c1nc(CNC2CCCN(c3cccnn3)C2)no1 (stereo unspecified)	7.68
CC(=O)Nc1cccc(OCCNC(=O)N(C)Cc2ccccc2)c1	-13.2
O=C(CN1CCCC1Cn1cncn1)Nc1ccc(Cl)cn1 (stereo unspecified)	-5.89
COc1ccccc1NC(=O)N(CCO)Cc1ccsc1	-1.05
CN(Cc1ccc(N(C)C)cc1)C(=O)CSc1ccc(Br)cc1	45.6
NC(CC1CCCC1)c1ccc(Oc2ccccc2)cc1 (stereo unspecified)	3.72
Cc1nn(CCC#N)c(C)c1CCC(=O)N(C)Cc1ccc(F)cc1F	-1.31
Cc1n[nH]cc1CNC1CCN(c2cccc(C(F)(F)F)c2)CC1	-64.8
Cc1cnn(CC(=O)NCC2(O)CCCc3ccccc32)c1 (stereo unspecified)	-38

SMILES	cytotoxicity at 10 µM [%]
CC(c1ccccc1)N(C)C(=O)CN1CCCc2cc(F)cc(F)c21 (stereo unspecified)	27.3
Clc1cnccc1NCc1cccc(COC2CCOCC2)c1	53.9
CC(C)n1cnnc1C1CCCN(S(=O)(=O)CC2CCCC2)C1 (stereo unspecified)	-11.7
CCCC(=O)N1CCCN(C(=O)c2oc(C)nc2C)CC1	-3.92
CC(C)c1nc(COc2cccc3c2NC(=O)CO3)cs1	35.8
CNC(=O)c1[nH]nc2ccc(I)cc12	-61.9
CCc1nnsc1C(=O)NC1CCN(CCOc2ccc(Br)cc2)CC1	-9.56
CN(C)c1ncc(CNC(=O)Nc2ccc(C(F)(F)F)cc2)n1C	-49.9
COc1ccc(NC(C)=O)c(N2CCN(C(C)=O)CC2)n1	-8.83
Cc1ncnc2c1CCN(C(=O)N(C)C)CC2	-79.1
Cc1cccc(CN2CCC3(CC(C(=O)NCC(C)C)=NO3)C2)c1 (stereo unspecified)	4.66
c1ccc(CCN2C[C@@H]3OCCN(c4ncccn4)[C@@H]3C2)cc1	-74.1
O=C(CCO)N1CC[C@@H]2CN(C(=O)c3ccco3)CCO[C@@H]2C1	-72.6
COCCC(=O)N1CCc2nc(N3CCOCC3)nc(NC(C)C)c2C1	-108
COc1cc(N2C[C@H]3CCC[C@@H](CN4CCCC4)[C@H]3C2)ncn1	-79
Cn1cc(CNCC2(N3CCCCC3)Cc3ccccc3C2)cn1	-3.07
CCC(CO)N(Cc1ccccn1)Cc1c[nH]nc1-c1ccc(F)cc1 (stereo unspecified)	-1.83
CCCn1ncc(-c2ccnc(NC3CCCc4ccccc43)n2)c1C (stereo unspecified)	20.6
COc1cccc(OC2CN(C(=O)c3cc(CC(C)C)nn3C)C2)c1	53.2
Cc1nc[nH]c1CN1CCCC12CCN(c1nc3ccccc3s1)CC2	-0.369
CCCNCc1ccc(-c2ccnc3[nH]ccc23)cc1	66
COc1ccc(C(=O)NC2CC2)c(OC2CCN(C(C)CO)CC2)c1 (stereo unspecified)	-7.71
CCn1cc(-c2cc(-c3cc(CN(C)C)cs3)nc(N)c2C#N)c(C)n1	0.184

SMILES	cytotoxicity at 10 µM [%]
CCC(C)CN1CCC(n2cc(C3CCCCC3)nn2)CC1 (stereo unspecified)	-2.9
Cc1nc(CCN)cc(N2CCC(O)(c3ccc(Cl)cc3)CC2)n1	-2.24
CCCN1CCC(Nc2cc(-c3ccccc3)ccc2OC)CC1	0.906
c1ccc2sc(N3CCN(c4ncnc5c4CCC5)CC3)nc2c1	56.7
CNC(=O)CCC(=O)N1CCOC(c2ccc3cc(OC)ccc3c2)C1 (stereo unspecified)	3.85
Cc1ccccc1CN(Cc1ccc(S(C)(=O)=O)cc1)CC(C)C	16.6
FC(F)(F)c1cccc(OC2CCN(Cc3ncc[nH]3)CC2)c1	-2.45
Cc1csc2c(N3CCC(Cn4cc(C(C)(C)O)nn4)CC3)ncnc12	29.9
Nc1nc2c(c(NCc3nccs3)n1)CCN(CC1CCCC1)CC2	4.36
Nc1cc(N2CCCC(COc3ccc(F)cc3)C2)nc(N)n1 (stereo unspecified)	-7.58
COc1ccc(F)c(CN2CCCC3(CCN(C4CCOCC4)C3)C2)c1 (stereo unspecified)	-1.48
Cc1nc(N(C)C2CCCCC2)ncc1C(C)NC(=O)c1cccnc1 (stereo unspecified)	-105
Cn1cnnc1CN1CCC2(CCC(=O)N(Cc3ccccc3)C2)CC1	7.8
CC(=O)N1CCc2nc(N(C)C)nc(NCCc3ccccc3)c2CC1	-2.38
O=C1NCCCC12CCN(c1nc3c(c(C(F)(F)F)n1)CCCC3)C2 (stereo unspecified)	-7.11
CCC(C)N(Cc1cc(C)n[nH]1)Cc1ccccc1Cl (stereo unspecified)	6.65
O=C1N(Cc2ccc(F)c(F)c2)CCCC12CCN(C1CCSCC1)C2 (stereo unspecified)	-19.1
CC(C)c1cc(CN2CCC(N)CC2)no1	-8.24
CCc1nc(C)cn1C(=O)Nc1ccc(F)cc1	11.1
CCOCc1ccc(CNc2cncc(-n3cccn3)n2)cc1	20.8
c1cnc(-c2nc(CN3CCN(CC4CC4)CC3)cs2)nc1	-10.1
COc1cc(CNCc2c(C)nn(CC(C)C)c2N(C)C)ccn1	-9.3
Cc1ccc(S(=O)(=O)Nc2ccc(=O)n(C)c2)c(Br)c1	0.802

SMILES	cytotoxicity at 10 µM [%]
COc1cc(C(=O)Nc2nc(C)no2)ccc1OC(F)F	-4.29
COc1ccc(C)cc1CN1CCCC1c1noc(C2CC2)n1 (stereo unspecified)	16.3
c1ccc2sc(CN3CCCC3c3noc(C4CC4)n3)nc2c1 (stereo unspecified)	-9.88
c1ccc2c(N3CCCC3Cn3cccn3)ncnc2c1 (stereo unspecified)	7.94
c1cnn(CC2CCCN2c2ncnc3sccc23)c1 (stereo unspecified)	38.1
N#Cc1ccc(NCCNc2ccc(C(F)(F)F)cn2)nc1	73
Cn1ncc(NCc2cccc(COC(C)(C)C)c2)c(Cl)c1=O	42.2
Cc1nc(C)n(CC2CCCN(c3ncnc4c3CCC4)C2)n1 (stereo unspecified)	30.5
Cn1ccnc1CN(Cc1ccccn1)Cc1ccccc1Cl	11.5
O=C([C@H]1C[C@H]2OCC[C@H]2N(CC2CCOCC2)C1)N1CCCC1	-0.972
COc1c(CNC2CCOc3c(Cl)cccc32)c(C)nn1C (stereo unspecified)	28.9
Fc1cccc(N2CCCC3(C2)CN(c2ncccn2)CCO3)c1 (stereo unspecified)	17.4
CS(=O)(=O)N1Cc2ccnn2CC(C(=O)NCc2cccnc2)C1 (stereo unspecified)	-88.9
CCc1cnc(N2CCc3cc(C(=O)NC)c(N(C)C)nc3CC2)nc1	-125
CN(C)c1nccc(N2CCO[C@H]3CN(Cc4nccn4C)C[C@H]32)n1	-123
Cc1ccc(C(=O)N2CC[C@@H]3[C@H]2CCC(=O)N3CCN(C)C)cn1	-0.726
Cc1ccc(C(=O)N2CCC3(CCN3c3ncccn3)C2)cn1 (stereo unspecified)	-135
CC(=O)c1cc(CN2C[C@@H]3CC[C@H]2CN(S(=O)(=O)N(C)C)C3)cs1	-8.19
CCC1=NN2C(=N)C(=Cc3cccn3-c3ccc(Cl)cc3)C(=O)N=C2S1	7.92
